In brackets after ≈: the same amount, converted by molar mass.
Assays:
Streptococcus pneumoniae [1] = assay: Antibacterial activity against macrolide-resistant Streptococcus pneumoniae 2686 harboring mutation in L4 ribosomal protein after overnight incubation by agar dilution method; assay type: functional
Streptococcus pyogenes [2] = assay: Antibacterial activity against macrolide-resistant Streptococcus pyogenes harboring erm(B) gene after overnight incubation by agar dilution method; assay type: functional
Summary of the method: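 Agar dilution MICs on Mueller-Hinton agar with 5% sheep blood. Inoculum 10^4 CFU/spot, incubated overnight at 35°C in ambient air. Clinical S. pneumoniae or group A streptococcal isolates; resistance genotypes (erm(B), erm(A), mef(A)/mef(E)) were assigned by PCR. S. pneumoniae ATCC 49619 served as QC strain in each run. Range, MIC50 and MIC90 reported per phenotype group.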

Streptococcus pyogenes [3] = assay: Antibacterial activity against macrolide-resistant Streptococcus pyogenes 2094 harboring erm(A) gene after 22 passages and 10 compound-free subculturing by retest method
Streptococcus pyogenes [4] = assay: Antibacterial activity against macrolide-resistant Streptococcus pyogenes 2368 harboring erm(B) gene after 18 passages and 10 compound-free subculturing by retest method
Streptococcus pneumoniae [5] = assay: Antibacterial activity against macrolide-susceptible Streptococcus pneumoniae 7127 harboring S20N mutation in L4 ribosomal protein and A105V mutation in L22 ribosomal protein after 29 passages and 10 compound-free subculturing by retest method; assay type: functional
Streptococcus pneumoniae [6] = assay: Antibacterial activity against penicillin-resistant Streptococcus pneumoniae after overnight incubation by agar dilution method; assay type: functional
Summary of the method: (§1)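 Agar dilution on Mueller-Hinton agar supplemented with 5% sheep blood. Inoculum 10^4 CFU/spot, incubated overnight at 35°C in ambient air. Test strains were clinical pneumococcal isolates. S. pneumoniae ATCC 49619 was included as the quality control strain in each run. MIC range, MIC50 and MIC90 were reported for each susceptibility category.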

Streptococcus pyogenes [7] = assay: Antibacterial activity against macrolide-resistant Streptococcus pyogenes 2094 harboring erm(A) gene after 5 passages and 10 compound-free subculturing by retest method
Streptococcus pneumoniae [8] = assay: Antibacterial activity against macrolide-resistant Streptococcus pneumoniae 2686 harboring mutation in L4 ribosomal protein after 14 passages and 10 compound-free subculturing by retest method; assay type: functional
Streptococcus pneumoniae [9] = assay: Antibacterial activity against penicillin-intermediate Streptococcus pneumoniae after overnight incubation by agar dilution method; assay type: functional
Summary of the method: (§2)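 Agar dilution on Mueller-Hinton agar supplemented with 5% sheep blood, inoculum 10^4 CFU/spot, read after overnight incubation at 35°C in ambient air. Clinical isolates with defined genotypes; S. pneumoniae ATCC 49619 quality control strain included in each run. MIC50/MIC90 are MICs inhibiting 50% and 90% of isolates.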

Streptococcus pneumoniae [10] = assay: Antibacterial activity against Streptococcus pneumoniae harboring erm(B) and mef(A) gene after overnight incubation by agar dilution method; assay type: functional
Summary of the method: (§3)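 Clinical isolates collected 1998–2008, with macrolide-resistance genes confirmed by PCR. MICs by agar dilution on Mueller-Hinton agar with 5% sheep blood. Inoculum 10^4 CFU/spot, incubated overnight at 35°C in ambient air. S. pneumoniae ATCC 49619 was the quality-control strain in every run.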

Streptococcus pneumoniae [11] = assay: Antibacterial activity against macrolide-resistant Streptococcus pneumoniae 1076 harboring erm(B) and mef(A) gene after 14 passages and 10 compound-free subculturing by retest method; assay type: functional
Summary of the method: (§4)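 Multistep selection by daily serial passage in subinhibitory drug concentrations. Medium was cation-adjusted Mueller-Hinton broth plus 5% lysed horse blood. Each day the next inoculum came from the tube 1–2 dilutions below the MIC whose turbidity matched the growth control, for up to 50 days. Clone MICs by CLSI macrodilution; identity to the parent confirmed by SmaI PFGE.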

Streptococcus pyogenes [12] = assay: Antibacterial activity against macrolide-resistant Streptococcus pyogenes 2368 harboring erm(B) gene after 6 passages and 10 compound-free subculturing by retest method
Streptococcus pneumoniae [13] = assay: Antibacterial activity against macrolide-susceptible Streptococcus pneumoniae 7127 harboring S20N mutation in L4 ribosomal protein and A105V mutation in L22 ribosomal protein after 38 passages and 10 compound-free subculturing by retest method; assay type: functional
Streptococcus pyogenes [14] = assay: Antibacterial activity against macrolide-resistant Streptococcus pyogenes 2094 harboring erm(A) gene after overnight incubation by agar dilution method
Streptococcus pneumoniae [15] = assay: Antibacterial activity against macrolide-resistant Streptococcus pneumoniae 2686 harboring mutation in L4 ribosomal protein after 22 passages and 10 compound-free subculturing by retest method; assay type: functional
Streptococcus pneumoniae [16] = assay: Antibacterial activity against macrolide-susceptible Streptococcus pneumoniae 7127 harboring S20N mutation in L4 ribosomal protein and A105V mutation in L22 ribosomal protein after 16 passages and 10 compound-free subculturing by retest method; assay type: functional
Streptococcus pyogenes [17] = assay: Antibacterial activity against macrolide-resistant Streptococcus pyogenes 2011 harboring mef(A) gene after overnight incubation by agar dilution method
Streptococcus pyogenes [18] = assay: Antibacterial activity against macrolide-resistant Streptococcus pyogenes 2368 harboring erm(B) gene after overnight incubation by agar dilution method
Streptococcus pneumoniae [19] = assay: Antibacterial activity against macrolide-resistant Streptococcus pneumoniae 1635 harboring erm(A) gene after overnight incubation by agar dilution method; assay type: functional
Streptococcus pneumoniae [20] = assay: Antibacterial activity against penicillin-susceptible Streptococcus pneumoniae after overnight incubation by agar dilution method; assay type: functional; summary of the method: as §1
Streptococcus pneumoniae [21] = assay: Antibacterial activity against Streptococcus pneumoniae harboring mutation in 23S rRNA after overnight incubation by agar dilution method; assay type: functional; summary of the method: as §3
Streptococcus pneumoniae [22] = assay: Antibacterial activity against Streptococcus pneumoniae harboring erm(A) gene after overnight incubation by agar dilution method; assay type: functional; summary of the method: as §3
Streptococcus pyogenes [23] = assay: Antibacterial activity against Streptococcus pyogenes harboring erm(A) gene after overnight incubation by agar dilution method; assay type: functional; summary of the method: as §3
Streptococcus pneumoniae [24] = assay: Antibacterial activity against quinolone-susceptible Streptococcus pneumoniae after overnight incubation by agar dilution method; assay type: functional; summary of the method: as §1
Streptococcus pneumoniae [25] = assay: Antibacterial activity against macrolide-resistant Streptococcus pneumoniae 1076 harboring erm(B) and mef(A) gene after 18 passages and 10 compound-free subculturing by retest method; assay type: functional; summary of the method: as §4
Streptococcus pneumoniae [26] = assay: Antibacterial activity against macrolide-resistant Streptococcus pneumoniae 24 harboring erm(B) gene after overnight incubation by agar dilution method; assay type: functional
Streptococcus pyogenes [27] = assay: Antibacterial activity against macrolide-susceptible Streptococcus pyogenes after overnight incubation by agar dilution method; assay type: functional; summary of the method: as §2
Streptococcus pneumoniae [28] = assay: Antibacterial activity against quinolone-resistant Streptococcus pneumoniae after overnight incubation by agar dilution method; assay type: functional; summary of the method: as §1
Streptococcus pneumoniae [29] = assay: Antibacterial activity against macrolide-resistant Streptococcus pneumoniae 1076 harboring erm(B) and mef(A) gene after overnight incubation by agar dilution method; assay type: functional
Streptococcus pneumoniae [30] = assay: Antibacterial activity against Streptococcus pneumoniae harboring mutation in L4 ribosomal protein after overnight incubation by agar dilution method; assay type: functional; summary of the method: as §3
Streptococcus pyogenes [31] = assay: Antibacterial activity against macrolide-resistant Streptococcus pyogenes 2094 harboring erm(A) gene after 34 passages and 10 compound-free subculturing by retest method
Streptococcus pneumoniae [32] = assay: Antibacterial activity against macrolide-resistant Streptococcus pneumoniae 3665 harboring mef(A) gene after 14 passages and 10 compound-free subculturing by retest method; assay type: functional

In the case of `CC[C@H]1OC(=O)[C@H](C)[C@@H](O[C@H]2C[C@@](C)(OC)[C@@H](O)[C@H](C)O2)[C@H](C)[C@@H](O[C@@H]2O[C@H](C)C[C@H](N(C)C)[C@H]2O)[C@](C)(OC)C[C@@H](C)C(=O)[C@H](C)[C@@H](O)[C@]1(C)O` [CLARITHROMYCIN], the MIC (Streptococcus pneumoniae [1]) was 8 µg/mL (≈ 10.7 µM), the MIC50 (Streptococcus pyogenes [2]) was > 64 µg/mL and the MIC90 (Streptococcus pyogenes [2]) was > 64 µg/mL. For the same molecule, the MIC (Streptococcus pyogenes [3]) was 8 µg/mL (≈ 10.7 µM), the MIC (Streptococcus pyogenes [4]) was > 64 µg/mL and the MIC (Streptococcus pneumoniae [5]) was 0.5 µg/mL (≈ 0.668 µM). For the same molecule, the MIC50 (Streptococcus pneumoniae [6]) was 16 µg/mL (≈ 21.4 µM), the MIC (Streptococcus pyogenes [7]) was 1 µg/mL (≈ 1.34 µM) and the MIC (Streptococcus pneumoniae [8]) was > 64 µg/mL. For the same molecule, the MIC50 (Streptococcus pneumoniae [9]) was 16 µg/mL (≈ 21.4 µM), the MIC90 (Streptococcus pneumoniae [9]) was > 64 µg/mL and the MIC50 (Streptococcus pneumoniae [10]) was > 64 µg/mL. The MIC (Streptococcus pneumoniae [11]) was > 64 µg/mL, the MIC (Streptococcus pyogenes [12]) was > 64 µg/mL and the MIC (Streptococcus pneumoniae [13]) was 0.06 µg/mL (≈ 0.0802 µM). The MIC (Streptococcus pyogenes [14]) was 0.5 µg/mL (≈ 0.668 µM), the MIC (Streptococcus pneumoniae [15]) was 32 µg/mL (≈ 42.8 µM) and the MIC (Streptococcus pneumoniae [16]) was 0.125 µg/mL (≈ 0.167 µM). The MIC (Streptococcus pyogenes [17]) was 4 µg/mL (≈ 5.35 µM), the MIC (Streptococcus pyogenes [18]) was > 64 µg/mL and the MIC (Streptococcus pneumoniae [19]) was 0.5 µg/mL (≈ 0.668 µM). For the same molecule, the MIC50 (Streptococcus pneumoniae [20]) was 1 µg/mL (≈ 1.34 µM), the MIC90 (Streptococcus pneumoniae [20]) was > 64 µg/mL and the MIC (Streptococcus pneumoniae [21]) was 8 µg/mL (≈ 10.7 µM). The MIC (Streptococcus pneumoniae [22]) was 0.25 µg/mL (≈ 0.334 µM), the MIC50 (Streptococcus pyogenes [23]) was 2 µg/mL (≈ 2.67 µM) and the MIC90 (Streptococcus pyogenes [23]) was > 64 µg/mL. For the same molecule, the MIC50 (Streptococcus pneumoniae [24]) was 16 µg/mL (≈ 21.4 µM), the MIC90 (Streptococcus pneumoniae [24]) was > 64 µg/mL and the MIC (Streptococcus pneumoniae [25]) was > 64 µg/mL. For the same molecule, the MIC (Streptococcus pneumoniae [26]) was > 64 µg/mL, the MIC50 (Streptococcus pyogenes [27]) was 0.03 µg/mL (≈ 0.0401 µM) and the MIC90 (Streptococcus pyogenes [27]) was 0.06 µg/mL (≈ 0.0802 µM). The MIC50 (Streptococcus pneumoniae [28]) was 0.03 µg/mL (≈ 0.0401 µM), the MIC (Streptococcus pneumoniae [29]) was > 64 µg/mL and the MIC50 (Streptococcus pneumoniae [30]) was 16 µg/mL (≈ 21.4 µM). It also gave an MIC90 (Streptococcus pneumoniae [30]) of 32 µg/mL (≈ 42.8 µM), an MIC (Streptococcus pyogenes [31]) of 1 µg/mL (≈ 1.34 µM) and an MIC (Streptococcus pneumoniae [32]) of 2 µg/mL (≈ 2.67 µM). For the same molecule, the MIC (Streptococcus pneumoniae [32]; Streptococcus pneumoniae, 3665, read-out: MIC) was 4 µg/mL (≈ 5.35 µM).

`CC[C@H]1OC(=O)[C@@](C)(F)C(=O)[C@H](C)[C@@H](O[C@@H]2O[C@H](C)C[C@H](N(C)C)[C@H]2O)[C@](C)(OC)C[C@@H](C)C(=O)[C@H](C)[C@H]2N(CCCCn3cc(-c4cccc(N)c4)nn3)C(=O)O[C@]12C` [SOLITHROMYCIN] was tested, and the MIC (Streptococcus pneumoniae [1]) was 0.03 µg/mL (≈ 0.0355 µM), the MIC50 (Streptococcus pyogenes [2]) was 0.5 µg/mL (≈ 0.592 µM) and the MIC90 (Streptococcus pyogenes [2]) was 1 µg/mL (≈ 1.18 µM). For the same molecule, the MIC (Streptococcus pyogenes [3]) was 0.03 µg/mL (≈ 0.0355 µM), the MIC (Streptococcus pyogenes [4]) was 8 µg/mL (≈ 9.47 µM) and the MIC (Streptococcus pneumoniae [5]) was 0.016 µg/mL (≈ 0.0189 µM). For the same molecule, the MIC (Streptococcus pyogenes [7]) was 0.016 µg/mL (≈ 0.0189 µM), the MIC (Streptococcus pneumoniae [8]) was 0.03 µg/mL (≈ 0.0355 µM) and the MIC50 (Streptococcus pneumoniae [9]) was 0.03 µg/mL (≈ 0.0355 µM). The MIC90 (Streptococcus pneumoniae [9]) was 0.25 µg/mL (≈ 0.296 µM), the MIC50 (Streptococcus pneumoniae [10]) was 0.125 µg/mL (≈ 0.148 µM) and the MIC90 (Streptococcus pneumoniae [10]) was 0.25 µg/mL (≈ 0.296 µM). The MIC (Streptococcus pneumoniae [11]) was 2 µg/mL (≈ 2.37 µM), the MIC (Streptococcus pyogenes [12]) was 0.5 µg/mL (≈ 0.592 µM) and the MIC (Streptococcus pneumoniae [13]) was 0.008 µg/mL (≈ 0.00947 µM). For the same molecule, the MIC (Streptococcus pyogenes [14]) was 0.03 µg/mL (≈ 0.0355 µM), the MIC (Streptococcus pneumoniae [15]) was 1 µg/mL (≈ 1.18 µM) and the MIC (Streptococcus pneumoniae [16]) was 0.06 µg/mL (≈ 0.071 µM). It also gave an MIC (Streptococcus pyogenes [18]) of 1 µg/mL (≈ 1.18 µM), an MIC (Streptococcus pneumoniae [19]) of 0.008 µg/mL (≈ 0.00947 µM) and an MIC50 (Streptococcus pneumoniae [20]) of 0.03 µg/mL (≈ 0.0355 µM). It also gave an MIC90 (Streptococcus pneumoniae [20]) of 0.125 µg/mL (≈ 0.148 µM), an MIC (Streptococcus pneumoniae [21]) of 0.002 µg/mL (≈ 0.00237 µM) and an MIC (Streptococcus pneumoniae [22]) of 0.008 µg/mL (≈ 0.00947 µM). The MIC50 (Streptococcus pyogenes [23]) was 0.03 µg/mL (≈ 0.0355 µM), the MIC90 (Streptococcus pyogenes [23]) was 0.125 µg/mL (≈ 0.148 µM) and the MIC50 (Streptococcus pneumoniae [24]) was 0.03 µg/mL (≈ 0.0355 µM). The MIC90 (Streptococcus pneumoniae [24]) was 0.25 µg/mL (≈ 0.296 µM), the MIC (Streptococcus pneumoniae [25]) was 32 µg/mL (≈ 37.9 µM) and the MIC (Streptococcus pneumoniae [26]) was 0.004 µg/mL (≈ 0.00473 µM). For the same molecule, the MIC50 (Streptococcus pyogenes [27]) was 0.015 µg/mL (≈ 0.0178 µM), the MIC90 (Streptococcus pyogenes [27]) was 0.03 µg/mL (≈ 0.0355 µM) and the MIC50 (Streptococcus pneumoniae [28]) was 0.008 µg/mL (≈ 0.00947 µM). It also gave an MIC90 (Streptococcus pneumoniae [28]) of 0.06 µg/mL (≈ 0.071 µM), an MIC (Streptococcus pneumoniae [29]) of 1 µg/mL (≈ 1.18 µM) and an MIC (Streptococcus pyogenes [31]) of 0.03 µg/mL (≈ 0.0355 µM).
